ChEMBL document CHEMBL1144038, “Fluorinated methylenecyclopropane analogues of nucleosides. Synthesis and antiviral activity of (Z)- and (E)-9-{[(2-fluoromethyl-2-hydroxymethyl)-cyclopropylidene]methyl}adenine and -guanine” (Bioorg Med Chem, 2008)
The source made the active and inactive calls. No cut-off for these calls is given here.

Experiments:
[1] = Cytotoxicity against human Daudi cells by DNA hybridization assay; type: cell-based
[2] = Selectivity index, ratio of CC50 for human Daudi cells to EC50 for Epstein-Barr virus; type: functional
[3] = tested on: Human gammaherpesvirus 4; experiment: Antiviral activity against Epstein-Barr virus infected in human daudi cells by viral capsid immunofluorescence ELISA; type: functional, organism-based; details: human gammaherpesvirus 4, Daudi
[4] = tested on: Human gammaherpesvirus 4; experiment: Antiviral activity against Epstein-Barr virus infected in human daudi cells by DNA hybridization assay; type: functional, organism-based; details: human gammaherpesvirus 4, Daudi
[5] = tested on: Human gammaherpesvirus 4; experiment: Antiviral activity against Epstein-Barr virus infected in human akata cells; type: functional, organism-based; details: human gammaherpesvirus 4, Akata
Summary of the method: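 Akata cells kept in RPMI 1640 with 10% fetal bovine serum, L-glutamine, penicillin and gentamicin at 37 °C, 5% CO2. Lytic infection induced in latently infected cells with F(ab')2 goat anti-human IgG. Total DNA purified; EBV genome copies quantified by real-time TaqMan PCR (900 nM primers, 200 nM probe).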

[6] = Cytotoxicity against human akata cells by DNA hybridization assay; type: cell-based
Summary of the method: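 Latently infected Akata cells grown in RPMI 1640 with 10% fetal bovine serum, L-glutamine, penicillin and gentamicin at 37 °C in humidified 5% CO2.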

[7] = tested on: Human betaherpesvirus 5; experiment: Antiviral activity against Human cytomegalovirus Towne infected in HFF cells by plaque reduction assay; type: functional, organism-based; details: Human betaherpesvirus 5, Towne
[8] = Cytotoxicity against HFF cells; type: cell-based; details: human
[9] = tested on: Human betaherpesvirus 5; experiment: Antiviral activity against Human cytomegalovirus AD169 infected in HFF cells by plaque reduction assay; type: functional, organism-based
[10] = tested on: Hepatitis C virus; experiment: Antiviral activity against Hepatitis C virus infected in human Huh7 AVA5 cells by replicon assay; type: functional, organism-based, Hepacivirus hominis; details: Huh-7
Summary of the method: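 HCV subgenomic CON1 genotype 1b replicon line AVA5 (Huh7), sub-confluent cultures. Compound added daily in fresh medium for 3 days. Assessed 24 h after last dose: intracellular HCV RNA by blot hybridization for EC50; cytotoxicity (CC50) by neutral red dye uptake.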

[11] = Cytotoxicity against human Huh7 AVA5 cells; type: cell-based, Huh-7
Summary of the method: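 AVA5 replicon cells (Huh7 carrying subgenomic CON1 HCV, genotype 1b) kept as sub-confluent cultures. Compound given daily in fresh medium for 3 days. Viability was read by neutral red dye uptake 24 h after the last dose.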

[12] = Selectivity index, ratio of CC50 for human akata cells to EC50 for Epstein-Barr virus; type: functional
[13] = tested on: Human gammaherpesvirus 4; experiment: Antiviral activity against Epstein-Barr virus infected in human H1 cells by DNA hybridization assay; type: functional, organism-based; details: human gammaherpesvirus 4, H1

Row | Structure (SMILES) | CC50 [1] [µM] | Selectivity index [2] | EC50 [4] [µM] | EC50 [5] [µM] | CC50 [6] [µM] | other results
1 | Nc1nc2c(ncn2/C=C2\CC2(F)CO)c(=O)[nH]1 (stereo not drawn) | > 199 | >6.8 | 29.1 |  |  | EC50 [3]: < 0.32 µM
2 | Nc1ncnc2c1ncn2/C=C1\CC1(CO)CF (stereo not drawn) |  |  |  | 3.4 | 53.6 | 
3 | Nc1nc2c(ncn2COCCO)c(=O)[nH]1 [ACYCLOVIR] |  |  |  | 1.7 |  | 
4 | Nc1nc2c(ncn2/C=C2\CC2(CO)CF)c(=O)[nH]1 (stereo not drawn) |  |  |  | 3.2 | 64.1 | 
5 | Nc1nc2c(ncn2COC(CO)CO)c(=O)[nH]1 [GANCICLOVIR] |  |  |  |  |  | EC50 [7]: 2.5 µM; CC50 [8]: > 100 µM
6 | Nc1nc2c(ncn2/C=C2/CC2(CO)CF)c(=O)[nH]1 (stereo not drawn) |  |  |  | 7.5 | 59.7 | 
7 | Nc1ncnc2c1ncn2/C=C1/CC1(F)CO (stereo not drawn) | > 213 | >31.3 | 6.8 |  |  | 
8 | Nc1ncnc2c1ncn2/C=C1/CC1(CO)CF (stereo not drawn) |  |  |  | 0.5 | 55.7 | Activity [9]: inactive; EC50 [7]: 46 µM; CC50 [8]: > 100 µM; EC50 [10]: 6.5 µM; CC50 [11]: 11 µM
9 | Nc1nc2c(ncn2/C=C2/CC2(CO)CO)c(=O)[nH]1 [FILOCICLOVIR] |  |  |  |  | > 100 | Selectivity index [12]: > 40
10 | Nc1nc2c(ncn2/C=C2/CC2(F)CO)c(=O)[nH]1 (stereo not drawn) | > 199 | >24.9 | 8 |  |  | 
11 | Nc1ncnc2c1ncn2/C=C1\CC1(F)CO (stereo not drawn) | > 209 | >1.25 | 167 |  |  | EC50 [13]: 3.6 µM; EC50 [3]: 2.3 µM
